# Assay results as given in publication PMC3448962 (Biochemical pharmacology, 2012).
# Like-named read-outs stand apart in the source and are kept apart here. Where a SMILES comes first, the peptide text is derived from it. Bridges are numbered along the chain shown (N, C = ends). [ ]: non-standard residue; d: D form. The star is where a group is joined. X1 = CC[C@H](C)CCCCC(=O)*; Dab = NCC[C@H](N)C(=O)O
# How the values were obtained:
# [1] = test system: human AGP; test: Fluorometric assay: direct titration of fluorescent probe into AGP; conditions: for binding to AGP by direct fluorometric titration: emission did not plateau where seen, no Kd derived
# [2] = test system: human AGP; test: in vitro; conditions: pH 7.4, Ki
# [3] = test system: human AGP; test: Fluorometric probe displacement assay; conditions: for displacement of BODIPY-PL2 from AGP: probe BODIPY-PL2
# [4] = test system: human α-1-acid glycoprotein (AGP); test: Fluorometric probe displacement assay; conditions: human
# [5] = cited from earlier work
# [6] = rats; cited from earlier work
# [7] = human plasma; equilibrium dialysis; cited from earlier work
# [8] = test system: human AGP; test: in vitro; conditions: pH 7.4
# [9] = test system: human AGP; test: Surface plasmon resonance; type: binding; conditions: for SPR binding response at single concentrations: 100 μM and 300 μM of each compound
# Outline: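 AGP was thiol-coupled (PDEA/EDC, MES pH 5.0) to a CM5 chip at 5000 RU, with PBS pH 7.4 running buffer at 25 °C. Compound series were 3-fold dilutions from 3 mM, plus single 100 and 300 μM injections, at 50 μL/min: 30 s association, 60 s dissociation. Response was read 10 s before association ended, reference-subtracted and MW-normalised. Glycine pH 1.7 regenerated the chip; chlorpromazine served as surface control. Runs were done ≥3 times.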
# [10] = test system: human AGP; test: Isothermal titration calorimetry; type: binding; conditions: for Kd: 25 °C
# Outline: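 Human AGP (63 μM) in 20 mM HEPES pH 7.0, degassed, was titrated with 80 × 3-μL injections of 10–13 mM test compound at 240-s intervals, stirred at 307 rpm. Runs were at 37 °C, with one compound also at 15, 20, 25 and 30 °C. Delipidation was on lipidex 1000 in 20 mM HEPES pH 7.4 at 37 °C. Heat of dilution was subtracted, and n and ΔH came from a one-set-of-sites fit.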
# [11] = cited from earlier work; remark: listed apart in the source
compound,measurement,setting,value
"2-(4,4-difluoro-5-methyl-4-bora-3a,4a-diaza-s-indacene-3-dodecanoyl)-1-hexadecanoyl-sn-glycero-3-phosphocholine [BODIPY-PL2]",binding to AGP by direct fluorometric titration,[1],apparent weak affinity
"O=S(=O)(O)c1cccc2cccc(Nc3ccccc3)c12 [ANS, 1-anilino-8-naphthalene sulfonic acid]",Kd at 2 min,"[1]; human, pH 7.4",0.87 ± 0.07 µM
"CCCCCCCCCCCCCCCC(=O)OC[C@H](COP(=O)(O)OCCNC(=O)CCc1ccc2n1[B-](F)(F)[N+]1=C(C)C=C(C)C1=C2)OC(=O)CCCCCCCCCCCCCCC.CCN(CC)CC [BODIPY-PL1, N-(4,4-difluoro-5,7-dimethyl-4-bora-3a,4a-diaza-s-indacene-3-propionyl)-1,2-dihexa-decanoyl-sn-glycero-3-phosphoethanolamine, triethylammonium salt]",binding to AGP by direct fluorometric titration,[1],no fluorescence emission observed
CN(C)CCCN1c2ccccc2Sc2ccc(Cl)cc21 [Chlorpromazine],Ki at 2 min,[2]; displacement of ANS,0.14 ± 0.01 µM
same,Ki at 2 min,[2]; displacement of AO,2.8 ± 0.2 µM
same,Ki at 2 min,[2]; displacement of NR,0.67 ± 0.05 µM
same,displacement of BODIPY-PL2 from AGP,[3],able to compete with BODIPY-PL2
"CC[C@H](C)CCCCC(=O)N[C@@H](CCN)C(=O)N[C@H](C(=O)N[C@@H](CCN)C(=O)N[C@H]1CCNC(=O)[C@H]([C@@H](C)O)NC(=O)[C@H](CCN)NC(=O)[C@H](CCN)NC(=O)[C@H](CC(C)C)NC(=O)[C@@H](CC(C)C)NC(=O)[C@H](CCN)NC1=O)[C@@H](C)O [Colistin, colistin] (X1-[Dab]T[Dab][Dab][Dab][dL]L[Dab][Dab]T; lactam 4-C (inferred); N-terminus assumed)",Ki,"[4]; Ki values (text summary over probes), titration of probe-AGP solutions",> 200 µM
same,Ki,"[4]; Ki, displacement of ANS, probe ANS, 20°C, mean ± SE, n = 3 unless otherwise indicated, ND = not detected",351 ± 188 µM
same,displacement of BODIPY-PL2 from AGP,[3],unable to produce any discernible displacement
same,level of plasma protein binding in neutropenic infected mice compared to healthy mice,[5],greater
same,plasma protein binding,[6],55–57%
same,bound to plasma,[7],over 50%
"CCN(CC)c1ccc2nc3c4ccccc4c(=O)cc-3oc2c1 [NR, Nile Red]",Kd at 2 min,[8],0.91 ± 0.2 µM
Colistin nona-peptide [colistin NP],SPR binding response at single concentrations,[9],very poor responses
same,binding affinity for AGP by ITC,[10],no detectable binding affinity
Polymyxin B [PmB],"plasma protein binding, critically ill septic patients",[11]; critically ill septic patients,more than 90%
same,"plasma protein binding, healthy subjects",[11]; healthy subjects,around 56%
same,displacement of BODIPY-PL2 from AGP,[3],unable to produce any discernible displacement
same,Ki,"[3]; read-out: Ki values (text summary over probes), titration of probe-AGP solutions",> 200 µM
same,Ki,"[3]; read-out: Ki, displacement of ANS, probe ANS, 20°C, mean ± SE, n = 3 unless otherwise indicated, ND = not detected",225 ± 49 µM
same,SPR binding response at single concentrations,[9],highest response
same,Kd,"[10]; read-out: Kd, delipidated AGP, delipidated sample",210 µM
same,Kd,"[10]; read-out: Kd, non-delipidated AGP, non-delipidated sample",103 µM
same,bound to plasma,[7],over 50%
[Dansyl-Lys]^1 polymyxin B3 [[Dansyl-Lys^1]PmB3],binding to AGP by direct fluorometric titration,[1],weak AGP affinity
colistin methanesulfonate [CMS],ability to displace the probes,"[3]; ANS, Auramine O, Nile Red",no ability to displace any of the probes
same,SPR binding response at single concentrations,[9],very poor responses
same,concentration dependence of SPR binding,[9]; concentration series 3 mM to 1.3 μM,not concentration dependent
same,binding affinity for AGP by ITC,[10],no detectable binding affinity
